ChEMBL document CHEMBL1151261, “Antineoplastic agents. 509: synthesis of fluorcombstatin phosphate and related 3-halostilbenes(1)” (J Nat Prod, 2005)
In brackets after ≈: the same amount, converted by molar mass.

Legend:
DU-145 = assay: Cytotoxicity against human DU145 cells after 48 hrs by sulforhodamine B assay; assay type: functional; conditions: DU-145, 48 h
In short: (§1)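 Human tumor lines exposed to compound for 48 h, then fixed with trichloroacetic acid and stained with sulforhodamine B (NCI standard protocol); optical density read on a microplate reader. GI50 is the concentration giving a 50% reduction in net protein increase, calculated from optical density data.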

KM-20L2 = assay: Cytotoxicity against human KM20L2 cells after 48 hrs by sulforhodamine B assay; assay type: functional; conditions: KM-20L2, 48 h; in short: as §1
BXPC-3 = assay: Cytotoxicity against human BxPC3 cells after 48 hrs by sulforhodamine B assay; assay type: functional; conditions: BXPC-3, 48 h; in short: as §1
SF-268 = assay: Cytotoxicity against human SF268 cells after 48 hrs by sulforhodamine B assay; assay type: functional; conditions: SF-268, 48 h; in short: as §1
MCF7 = assay: Cytotoxicity against human MCF7 cells after 48 hrs by sulforhodamine B assay; assay type: functional; conditions: MCF7, 48 h; in short: as §1
NCI-H460 = assay: Cytotoxicity against human NCI-H460 cells after 48 hrs by sulforhodamine B assay; assay type: functional; conditions: NCI-H460, 48 h; in short: as §1
P388 = assay: Cytotoxicity against mouse P388 cells after 48 hrs by Coulter particle counting; conditions: P388, 48 h, read-out: ED50 (the source's name)
[1] = Displacement of [3H]colchicine from tubulin
In short: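 [3H]colchicine binding with 1.0 μM tubulin, 5.0 μM [3H]colchicine and inhibitor at 1.0 μM.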

Neisseria gonorrhoeae = assay: Antimicrobial activity against Neisseria gonorrhoeae ATCC 49226 after 24 hrs by broth microdilution assay; assay type: functional; conditions: ATCC 49226, 24 h
In short: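 Neisseria tested by NCCLS broth microdilution in gonococcal typing broth. Final inoculum about 5×10^5 CFU/mL; 2-fold compound dilutions from DMSO; DMSO turbidity control; 37 °C with 5% CO₂ without agitation, 24 h. MIC = lowest concentration with no visible growth.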

Structure (SMILES)	GI50 (DU-145) [µg/mL]	GI50 (KM-20L2) [µg/mL]	GI50 (BXPC-3) [µg/mL]	GI50 (SF-268) [µg/mL]	GI50 (MCF7) [µg/mL]	GI50 (NCI-H460) [µg/mL]	EC50 (P388) [µg/mL]	Activity [1] [%]	MIC (Neisseria gonorrhoeae) [µg/mL]
C1CCNCC1.C1CCNCC1.COc1ccc(/C=C\c2cc(F)c(OC)c(OC)c2)cc1OP(=O)(O)O	0.011	> 1	0.39	0.0075	0.011	0.022	0.004		
COc1ccc(/C=C\c2cc(O)c(OC)c(OC)c2)cc1O	0.0043 (≈ 0.0142 µM)	1.2 (≈ 3.97 µM)	2.3 (≈ 7.61 µM)	0.0083 (≈ 0.0275 µM)	0.49 (≈ 1.62 µM)	0.19 (≈ 0.628 µM)	0.26 (≈ 0.86 µM)		
COc1ccc(/C=C\c2cc(Br)c(OC)c(OC)c2)cc1OP(=O)([O-])[O-].[Cs+].[Cs+]	0.0079	0.48	0.15	0.0064	0.0044	0.0066	< 0.01		
COc1ccc(/C=C\c2cc(Br)c(OC)c(OC)c2)cc1OP(=O)([O-])[O-].[K+].[K+]	0.0028	0.24	0.2	0.0032	0.0035	0.0029	< 0.01		
COc1ccc(/C=C/c2cc(OC)c(OC)c(O[Si](C)(C)C(C)(C)C)c2)cc1[N+](=O)[O-]	2.8 (≈ 6.28 µM)	> 10	> 10	4.1 (≈ 9.2 µM)	3.2 (≈ 7.18 µM)	2.9 (≈ 6.51 µM)	2.22 (≈ 4.98 µM)		
C1COCCN1.C1COCCN1.COc1ccc(/C=C\c2cc(F)c(OC)c(OC)c2)cc1OP(=O)(O)O	0.0046	> 1	0.73	0.0087	0.0079	0.005	0.015		
COc1ccc(/C=C\c2cc(O)c(OC)c(OC)c2)cc1N.Cl	0.012	1.3	1	0.0022	< 0.01	0.035	0.0289		
COc1ccc(/C=C\c2cc(Br)c(OC)c(OC)c2)cc1OP(=O)([O-])[O-].[Na+].[Na+]	0.0046	0.23	0.093	0.0034	0.0041	0.0028	< 0.01		
COc1ccc(/C=C\c2cc(N)c(OC)c(OC)c2)cc1N	0.044 (≈ 0.146 µM)	0.03 (≈ 0.0999 µM)	0.053 (≈ 0.176 µM)	0.076 (≈ 0.253 µM)	< 0.01	0.014 (≈ 0.0466 µM)	0.036 (≈ 0.12 µM)		
COc1ccc(/C=C\c2cc(O)c(OC)c(OC)c2)cc1[N+](=O)[O-]	0.39 (≈ 1.18 µM)	1.8 (≈ 5.43 µM)	2.5 (≈ 7.55 µM)	0.62 (≈ 1.87 µM)	0.49 (≈ 1.48 µM)	0.31 (≈ 0.936 µM)	0.402 (≈ 1.21 µM)		
COc1ccc(/C=C\c2cc(OC)c(OC)c(OC)c2)cc1O [COMBRETASTATIN A4]	0.0008 (≈ 0.00253 µM)	0.061 (≈ 0.193 µM)	0.39 (≈ 1.23 µM)	< 0.001		0.0006 (≈ 0.0019 µM)	0.0003 (≈ 0.000948 µM)	81	
COc1ccc(/C=C/c2cc(O)c(OC)c(OC)c2)cc1[N+](=O)[O-]	0.36 (≈ 1.09 µM)	1.2 (≈ 3.62 µM)	1.1 (≈ 3.32 µM)	0.41 (≈ 1.24 µM)	0.56 (≈ 1.69 µM)	0.25 (≈ 0.755 µM)	0.224 (≈ 0.676 µM)		
COc1ccc(/C=C\c2cc(Br)c(OC)c(OC)c2)cc1OP(=O)([O-])[O-].[Ca+2]	0.0063	0.37	< 0.001	0.0022	0.0022	0.0068	0.288		
COc1cc(/C=C\c2ccc(OC)c(OP(=O)([O-])[O-])c2OP(=O)([O-])[O-])cc(OC)c1OC.[Na+].[Na+].[Na+].[Na+]	0.034	0.53	1.5	0.036	0.024	0.038	< 0.01		
COc1ccc(/C=C\c2cc(Br)c(OC)c(OC)c2)cc1OP(=O)([O-])[O-].[Rb+].[Rb+]	0.042	2.6	0.56	0.023	0.043	0.041	< 0.01		
COc1ccc(/C=C\c2cc(O)c(OC)c(OC)c2)cc1N	0.035 (≈ 0.116 µM)	0.39 (≈ 1.29 µM)	0.37 (≈ 1.23 µM)	0.04 (≈ 0.133 µM)	0.06 (≈ 0.199 µM)	0.03 (≈ 0.0996 µM)	0.0174 (≈ 0.0577 µM)		
COc1ccc(/C=C\c2cc(Br)c(OC)c(OC)c2)cc1OP(=O)([O-])[O-].[Mg+2]	0.0045	0.27	0.074	0.0053	0.0045	0.0039	< 0.01		
COc1ccc(/C=C/c2cc(Cl)c(OC)c(OC)c2)cc1O	0.038 (≈ 0.118 µM)	1.4 (≈ 4.36 µM)	0.59 (≈ 1.84 µM)	0.048 (≈ 0.15 µM)	0.041 (≈ 0.128 µM)	0.034 (≈ 0.106 µM)	0.027 (≈ 0.0842 µM)		
COc1ccc(/C=C\c2cc(F)c(OC)c(OC)c2)cc1OP(=O)([O-])[O-].[Na+].[Na+]	0.0036	1.5	0.59	0.0051	0.0044	0.0094	0.0298		16
COc1ccc(/C=C\c2cc(OC)c(OC)c(OC)c2)cc1OP(=O)([O-])[O-].[Na+].[Na+] [FOSBRETABULIN DISODIUM]		0.034		0.036		0.029	0.0004		
COc1ccc(/C=C\c2cc(F)c(OC)c(OC)c2)cc1OP(=O)([O-])[O-].[K+].[K+]	0.0037	> 1	0.548	0.0039	0.004	0.0043	0.0074		
COc1ccc(/C=C\c2cc(F)c(OC)c(OC)c2)cc1OP(=O)([O-])[O-].[Li+].[Li+]	0.0043	> 1	0.49	0.004	0.0038	0.0039	0.019		
COc1ccc(/C=C\c2cc(Br)c(OC)c(OC)c2)cc1OP(=O)([O-])[O-].[Li+].[Li+]	0.0066	0.11	0.13	0.003	0.0039	0.0026	< 0.01		
COc1ccc(/C=C\c2cc(OC)c(OC)c([N+](=O)[O-])c2)cc1[N+](=O)[O-]	0.34 (≈ 0.944 µM)	0.27 (≈ 0.749 µM)	0.39 (≈ 1.08 µM)	0.59 (≈ 1.64 µM)	0.37 (≈ 1.03 µM)	0.24 (≈ 0.666 µM)	> 10		
COc1ccc(/C=C\c2cc(OC)c(OC)c(OC)c2)c(O)c1O [COMBRETASTATIN A-1]	0.17 (≈ 0.512 µM)	0.061 (≈ 0.184 µM)	4.4 (≈ 13.2 µM)			0.74 (≈ 2.23 µM)	0.251 (≈ 0.755 µM)		
